Experimental data published in ChEMBL document CHEMBL1123232, “Acyl, N-protected alpha-aminoacyl, and peptidyl derivatives as prodrug forms of the alcohol deterrent agent cyanamide” (J Med Chem, 1986).

How the values were obtained:
Format in all cases: functional, organism-based
[1] = system: Rattus norvegicus; test: (§1) Tested for effect on ethanol derived blood Ach levels in rats at 1.0 mmol/kg
Summary of the method: (§2)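 Fasted male Sprague-Dawley rats (185-225 g) received a single 1.0 mmol/kg ip dose at zero time, in saline or in 2% aqueous CMC if water-insoluble. Ethanol (2.0 g/kg, ip) was given at 2 or 15 h. Blood from open-chest cardiac puncture 1 h later went into 5 mM sodium azide. Headspace GC in duplicate against an AcH standard curve. Four rats per protocol; mean ± SE.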

[2] = system: Rattus norvegicus; test: as §1; summary of the method: as §2; remark: listed apart in the source
[3] = system: Rattus norvegicus; test: Compound was tested for effect on ethanol derived blood Ach levels in rats at administration (pro drug administration of 1.0 mmol/kg) ip; summary of the method: as §2
[4] = system: Rattus norvegicus; test: Compound was tested for effect on ethanol derived blood Ach levels in rats at the administrations (pro drug administration of 1.0 mmol/kg) oral(po)
Summary of the method: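 A single 1.0 mmol/kg dose was given by stomach tube at zero time to fasted male Sprague-Dawley rats (185-225 g). Ethanol (2.0 g/kg, ip) was given 1 h before sacrifice: blood sampled at 4 h, or over 48 h with ethanol at 1, 4, 11, 23, 35 and 47 h, two rats per time. Cardiac blood went into sodium azide; AcH was measured by headspace GC in duplicate.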

Row | Structure (SMILES) | Concentration [1] | Concentration [2] | Concentration [3] | Concentration [4]
1 | N#CN | 1050 µM | 225 µM | – | –
2 | N#CNC(=O)OCc1ccccc1 | 1200 µM | 50 µM | – | –
3 | N#CNC(=O)C1CCC(=O)N1C(=O)OCc1ccccc1 (stereo not given) | 175 µM | 35 µM | – | –
4 | N#CNC(=O)Cc1ccccc1 | 1250 µM | 1300 µM | – | –
5 | N#CNC(=O)C12CC3CC(CC(C3)C1)C2 | 1250 µM | 75 µM | – | –
6 | CC(C)C[C@H](NC(=O)[C@@H]1CCC(=O)N1)C(=O)NC#N | 200 µM | 25 µM | – | –
7 | N#CNC(=O)CNC(=O)c1ccccc1 | 400 µM | 200 µM | – | –
8 | CCCCCCCCCCCCCCCC(=O)NC#N | 1600 µM | 1100 µM | 1150 µM | 1300 µM
9 | CC(=O)NC#N | 250 µM | 50 µM | 400 µM | 350 µM
10 | CC(C)C[C@H](NC(=O)CNC(=O)OCc1ccccc1)C(=O)NC#N | 1050 µM | 35 µM | – | –
11 | N#CNC(=O)c1ccccc1 | 300 µM | 100 µM | – | –
12 | CCCC(=O)NC#N | 1750 µM | 250 µM | – | –
13 | CC(C)C[C@H](NC(=O)c1ccccc1)C(=O)NC#N | 1000 µM | 300 µM | – | –
14 | N#CNC(=O)[C@H](Cc1ccccc1)NC(=O)[C@@H]1CCC(=O)N1 | 1150 µM | 150 µM | – | –
15 | CC(C)(C)C(=O)NC#N | 1200 µM | 200 µM | – | –
16 | CCCCCCCCCCCCCCCCCC(=O)NC#N | 1300 µM | 600 µM | – | –
17 | N#CNC(=O)CNC(=O)OCc1ccccc1 | 900 µM | 35 µM | 850 µM | 125 µM
